pKd: −log10 of the molar value. Active and inactive are the calls of the source. The rule behind the calls is not given here.
How the values were obtained:
[1] = biological target: Aurora kinase C (Homo sapiens) (UniProt Q9UQB9); assay: Inhibition of AURKC (unknown origin) assessed as residual enzyme activity at 10 uM by Ambit kinase binding assay relative to control
[2] = biological target: Serine/threonine-protein kinase Nek1 (Homo sapiens) (UniProt Q96PY6); assay: Inhibition of NEK1 (unknown origin) assessed as residual enzyme activity at 10 uM by Ambit kinase binding assay relative to control
[3] = biological target: Tyrosine-protein kinase Tec (Homo sapiens) (UniProt P42680); assay: Inhibition of TEC (unknown origin) assessed as residual enzyme activity at 10 uM by Ambit kinase binding assay relative to control
[4] = biological target: Serine/threonine-protein kinase ULK3 (Homo sapiens) (UniProt Q6PHR2); assay: Inhibition of ULK3 (unknown origin) assessed as residual enzyme activity at 10 uM by Ambit kinase binding assay relative to control
[5] = test system: U2OS; assay: Reversal of nocodazole-induced mitotic arrest in human U2OS cells assessed as Ser10 phosphorylated Histone H3-positive 4c population at 5 uM incubated for 16 hrs by flow cytometry (reference value: 94 %); type: functional
[6] = test system: U2OS; assay: Reversal of nocodazole-induced mitotic arrest in human U2OS cells assessed as decrease in cyclin B level at 10 uM incubated for 4 hrs in presence of MG132 by immunoblot analysis; type: functional, cell-based
[7] = biological target: ALK tyrosine kinase receptor (Homo sapiens, UniProt Q9UM73); assay: Inhibition of ALK (unknown origin) assessed as residual enzyme activity at 10 uM by Ambit kinase binding assay relative to control
[8] = biological target: Insulin receptor (Homo sapiens, UniProt P06213); assay: Inhibition of INSR (unknown origin) assessed as residual enzyme activity at 10 uM by Ambit kinase binding assay relative to control
[9] = biological target: MAP/microtubule affinity-regulating kinase 4 (Homo sapiens) (UniProt Q96L34); assay: Inhibition of MARK4 (unknown origin) assessed as residual enzyme activity at 10 uM by Ambit kinase binding assay relative to control
[10] = test system: U2OS; assay: Induction of chromosome misalignment in human U2OS cells expressing histone H2B-GFP at 5 to 10 uM treated for 4 hrs followed by MG132 treatment for 30 to 60 mins and subsequent replacement of medium containing MG132 measured after 30 mins by immunofluoresence analysis; type: functional, cell-based; conditions: dose 5-10 µM, time 4.5-5 hrs
[11] = test system: TERT-RPE1; assay: Induction of aneuploidy in human TERT-RPE1 cells assessed as average chromosome number at 10 uM treated for 24 hrs by karyo-typing analysis (reference value: 45.9 +/- 0.3); type: functional
Method in brief: (§1)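 Asynchronous cells were exposed to 10 μM compound for 24 h. Medium was then replaced with medium containing 100 ng/mL colcemid for 2 h to arrest cells in metaphase, after which cells were harvested and karyotyped.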

[12] = test system: TERT-RPE1; assay: Induction of aneuploidy in human TERT-RPE1 cells assessed as frequency of non-disjunction events per cell at 10 uM treated for 24 hrs by karyo-typing analysis (reference value: 0.1); type: functional; method in brief: as §1
[13] = test system: UTRM10; assay: Upregulation of phosphorylated histone H3 level in UTRM10 cells (unknown origin) upto 1 uM by immunoblot analysis; type: functional, cell-based
[14] = test system: UTRM10; assay: Induction of aneuploidy in UTRM10 cells (unknown origin) expressing LAP-tagged Mps1 M602Q mutant co-transfected with H2B-EYFP at 10 uM by time-lapse microscopy; type: functional, cell-based
Method in brief: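 UTRM10 LAP-Mps1 cells transfected with H2B-EYFP were treated and imaged by time-lapse in a heated chamber (37°C, 5% CO2).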

[15] = test system: UTRM10; assay: Inhibition of hyperphosphorylation of LAP-tagged Mps1 M602Q mutant (unknown origin) expressed in UTRM10 cells (unknown origin) measured after 90 mins by immunoblot analysis; type: cell-based; conditions: Homo sapiens
[16] = biological target: Aurora kinase B (Homo sapiens) (UniProt Q96GD4); assay: Inhibition of Aurora B phosphorylation at Thr232 in human U2OS cells by Western blot analysis; type: cell-based
Method in brief: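 Thymidine-released U2OS cells were treated with inhibitor or DMSO for 1 hr before mitotic entry, then with taxol (1 μM) plus MG132 (10 μM). Mitotic cells were collected by shake-off and immunoblotted for phospho-Aurora B (Thr232). Cyclin B served as the mitotic marker and the Mps1 mobility shift as autophosphorylation.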

[17] = test system: HeLa S3; assay: Effect on thymidine-treated human HeLa S3 cell populations after one cell doubling at 10 uM incubated for 4 hrs followed by thymidine release by immunofluorescence imaging analysis; type: functional, cell-based
[18] = test system: U2OS; assay: Effect on thymidine-treated human U2OS cell populations after one cell doubling at 10 uM incubated for 4 hrs followed by thymidine release by immunofluorescence imaging analysis; type: functional, cell-based
[19] = test system: U2OS; assay: Inhibition of anaphase delay in thymidine-treated human U2OS cells expressing H2B-GFP and Plk4 overexpression measured for 30 mins by time lapse imaging analysis; type: functional, cell-based
Method in brief: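 U2OS H2B-GFP cells carrying doxycycline-inducible Plk4. Thymidine 18 h, release into doxycycline (2 μg·ml⁻¹) 10 h, second thymidine 18 h, release 6 h, then 5 μM inhibitor. Time-lapse imaging at 37°C, 5% CO₂ recorded time after NEBD to anaphase. Mean ± SD of 3 independent experiments; Student's t test.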

[20] = test system: A549; assay: Antiproliferative activity against human A549 cells assessed as loss of clonal survival upto 10 uM incubated for 10 days by crystal violet staining based assay; type: functional, cell-based; conditions: time 10.0 day
Method in brief: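 Colony outgrowth: cells plated at 200 cells per 60-mm dish, exposed to compound or DMSO vehicle and stained with crystal violet after 10 days. HCT116 grown in McCoy's 5A; A549 and HeLa in DMEM; hTERT-RPE1 in DMEM/F-12. All media had 10% FBS and penicillin/streptomycin, 37°C, 5% CO2. Quantified from 3 independent experiments, mean + SD, Student's t test.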

[21] = test system: MCF-10A; assay: Antiproliferative activity against human MCF-10A cells assessed as loss of clonal survival upto 25 uM incubated for 10 days by crystal violet staining based assay; type: toxicity, cell-based; conditions: 240 h, time 10 day
[22] = test system: HCT-116; assay: Induction of apoptosis in human HCT-116 cells assessed as increase in cleaved PARP level at 5 to 10 uM measured after 48 hrs by immunoblot analysis; type: functional, cell-based; conditions: dose 5-10 µM
[23] = test system: HCT-116; assay: Antiproliferative activity against human HCT-116 cells with p53+/+ at 10 uM measured after 96 hrs in presence of Z-VAD-FMK by Syto60 staining based assay; type: functional, cell-based
[24] = biological target: Insulin-like growth factor 1 receptor (Homo sapiens, UniProt P08069); assay: Binding affinity to IGF1R (unknown origin) assessed as dissociation constant by Ambit kinase binding assay
[25] = biological target: Leukocyte tyrosine kinase receptor (Homo sapiens, UniProt P29376); assay: Binding affinity to LTK (unknown origin) assessed as dissociation constant by Ambit kinase binding assay
[26] = biological target: Protein-tyrosine kinase 2-beta (Homo sapiens, UniProt Q14289); assay: Binding affinity to PYK2 (unknown origin) assessed as dissociation constant by Ambit kinase binding assay
[27] = biological target: Non-receptor tyrosine-protein kinase TNK1 (Homo sapiens, UniProt Q13470); assay: Binding affinity to TNK1 (unknown origin) assessed as dissociation constant by Ambit kinase binding assay

Chain of MAP/microtubule affinity-regulating kinase 4 (Homo sapiens) (Q96L34 whole entry): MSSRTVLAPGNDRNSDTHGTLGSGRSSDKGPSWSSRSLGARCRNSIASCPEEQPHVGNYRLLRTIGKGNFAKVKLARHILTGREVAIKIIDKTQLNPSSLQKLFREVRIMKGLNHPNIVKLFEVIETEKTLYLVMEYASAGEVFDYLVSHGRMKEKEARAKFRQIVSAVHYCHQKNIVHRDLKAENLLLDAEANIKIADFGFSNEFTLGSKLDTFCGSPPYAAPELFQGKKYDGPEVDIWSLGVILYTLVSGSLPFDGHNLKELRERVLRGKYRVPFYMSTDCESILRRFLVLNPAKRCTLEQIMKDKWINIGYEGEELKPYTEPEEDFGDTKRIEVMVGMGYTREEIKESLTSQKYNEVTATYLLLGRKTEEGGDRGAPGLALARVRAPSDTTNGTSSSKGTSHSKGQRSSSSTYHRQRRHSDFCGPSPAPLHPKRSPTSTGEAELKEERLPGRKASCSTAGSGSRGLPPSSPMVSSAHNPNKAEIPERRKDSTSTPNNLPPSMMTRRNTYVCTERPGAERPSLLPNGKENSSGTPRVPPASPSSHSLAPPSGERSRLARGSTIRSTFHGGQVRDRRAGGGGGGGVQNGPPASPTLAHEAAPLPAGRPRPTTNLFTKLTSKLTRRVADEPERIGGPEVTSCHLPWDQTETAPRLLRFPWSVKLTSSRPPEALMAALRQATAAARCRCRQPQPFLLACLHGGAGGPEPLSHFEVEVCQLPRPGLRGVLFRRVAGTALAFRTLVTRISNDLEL
Chain of Aurora kinase C (Homo sapiens) (Q9UQB9 whole entry): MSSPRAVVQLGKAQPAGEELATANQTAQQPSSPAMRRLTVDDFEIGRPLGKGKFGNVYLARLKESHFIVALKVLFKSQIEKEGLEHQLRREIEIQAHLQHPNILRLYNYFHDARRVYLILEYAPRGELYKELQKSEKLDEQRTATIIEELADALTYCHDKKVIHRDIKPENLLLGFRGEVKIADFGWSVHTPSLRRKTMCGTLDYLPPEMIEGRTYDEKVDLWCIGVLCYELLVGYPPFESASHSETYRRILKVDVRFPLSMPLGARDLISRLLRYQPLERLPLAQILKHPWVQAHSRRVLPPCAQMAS
Chain of Insulin receptor (P06213 28-758 limits assumed): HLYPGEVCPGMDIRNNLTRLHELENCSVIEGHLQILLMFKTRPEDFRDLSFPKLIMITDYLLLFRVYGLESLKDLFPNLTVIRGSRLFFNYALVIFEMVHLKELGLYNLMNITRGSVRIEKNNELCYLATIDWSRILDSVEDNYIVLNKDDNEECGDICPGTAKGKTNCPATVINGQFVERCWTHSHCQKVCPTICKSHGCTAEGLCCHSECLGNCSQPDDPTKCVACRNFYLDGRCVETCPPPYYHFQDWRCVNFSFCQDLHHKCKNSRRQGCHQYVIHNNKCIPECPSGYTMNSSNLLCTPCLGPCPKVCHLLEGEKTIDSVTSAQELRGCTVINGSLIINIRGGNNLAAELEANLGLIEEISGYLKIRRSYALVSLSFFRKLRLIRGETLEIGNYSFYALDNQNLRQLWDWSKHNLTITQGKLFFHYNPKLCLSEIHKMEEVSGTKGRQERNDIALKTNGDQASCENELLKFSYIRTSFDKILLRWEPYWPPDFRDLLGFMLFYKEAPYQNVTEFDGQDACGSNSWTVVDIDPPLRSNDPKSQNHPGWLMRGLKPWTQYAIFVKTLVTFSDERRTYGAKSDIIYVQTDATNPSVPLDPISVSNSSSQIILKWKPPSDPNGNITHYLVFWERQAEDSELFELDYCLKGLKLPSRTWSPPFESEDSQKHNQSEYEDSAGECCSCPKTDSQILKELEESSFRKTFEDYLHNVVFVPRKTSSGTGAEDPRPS
Chain of Insulin receptor (P06213 763-1382 limits assumed): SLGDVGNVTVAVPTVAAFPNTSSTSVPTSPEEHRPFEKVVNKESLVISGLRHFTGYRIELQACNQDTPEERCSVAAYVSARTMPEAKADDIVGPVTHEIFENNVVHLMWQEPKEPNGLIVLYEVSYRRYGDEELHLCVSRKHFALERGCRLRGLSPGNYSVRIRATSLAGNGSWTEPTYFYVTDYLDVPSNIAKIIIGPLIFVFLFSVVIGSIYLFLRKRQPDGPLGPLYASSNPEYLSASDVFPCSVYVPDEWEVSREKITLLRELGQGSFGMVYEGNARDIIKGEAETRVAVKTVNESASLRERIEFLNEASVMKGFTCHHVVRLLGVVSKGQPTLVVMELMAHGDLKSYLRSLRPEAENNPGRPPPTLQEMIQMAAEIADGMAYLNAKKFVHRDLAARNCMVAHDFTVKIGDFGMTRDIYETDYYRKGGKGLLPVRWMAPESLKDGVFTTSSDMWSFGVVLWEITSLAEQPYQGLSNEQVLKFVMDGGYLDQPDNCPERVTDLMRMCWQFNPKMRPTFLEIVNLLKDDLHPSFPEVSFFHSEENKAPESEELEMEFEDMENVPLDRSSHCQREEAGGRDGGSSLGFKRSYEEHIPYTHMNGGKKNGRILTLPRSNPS
Chain of Insulin-like growth factor 1 receptor (P08069 31-736 limits assumed): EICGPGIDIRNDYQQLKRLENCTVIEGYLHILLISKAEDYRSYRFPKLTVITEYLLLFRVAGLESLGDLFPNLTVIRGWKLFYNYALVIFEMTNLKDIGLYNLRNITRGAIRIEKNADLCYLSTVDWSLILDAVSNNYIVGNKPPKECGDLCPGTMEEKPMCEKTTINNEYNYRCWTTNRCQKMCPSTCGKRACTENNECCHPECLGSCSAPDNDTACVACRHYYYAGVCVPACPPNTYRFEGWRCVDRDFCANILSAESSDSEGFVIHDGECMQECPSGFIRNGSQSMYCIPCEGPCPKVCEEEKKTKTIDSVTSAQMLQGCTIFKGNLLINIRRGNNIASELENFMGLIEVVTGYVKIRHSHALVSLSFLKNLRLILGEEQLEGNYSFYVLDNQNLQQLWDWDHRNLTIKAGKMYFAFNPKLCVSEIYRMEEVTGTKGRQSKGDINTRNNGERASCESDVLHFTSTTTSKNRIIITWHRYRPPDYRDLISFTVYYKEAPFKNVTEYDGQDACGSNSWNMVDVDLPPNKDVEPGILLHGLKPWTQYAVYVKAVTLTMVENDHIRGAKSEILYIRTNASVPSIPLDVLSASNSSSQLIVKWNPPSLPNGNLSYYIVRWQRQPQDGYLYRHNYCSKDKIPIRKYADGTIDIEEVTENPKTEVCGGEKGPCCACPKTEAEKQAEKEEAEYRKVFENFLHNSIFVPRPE
Chain of Insulin-like growth factor 1 receptor (P08069 741-1367 limits assumed): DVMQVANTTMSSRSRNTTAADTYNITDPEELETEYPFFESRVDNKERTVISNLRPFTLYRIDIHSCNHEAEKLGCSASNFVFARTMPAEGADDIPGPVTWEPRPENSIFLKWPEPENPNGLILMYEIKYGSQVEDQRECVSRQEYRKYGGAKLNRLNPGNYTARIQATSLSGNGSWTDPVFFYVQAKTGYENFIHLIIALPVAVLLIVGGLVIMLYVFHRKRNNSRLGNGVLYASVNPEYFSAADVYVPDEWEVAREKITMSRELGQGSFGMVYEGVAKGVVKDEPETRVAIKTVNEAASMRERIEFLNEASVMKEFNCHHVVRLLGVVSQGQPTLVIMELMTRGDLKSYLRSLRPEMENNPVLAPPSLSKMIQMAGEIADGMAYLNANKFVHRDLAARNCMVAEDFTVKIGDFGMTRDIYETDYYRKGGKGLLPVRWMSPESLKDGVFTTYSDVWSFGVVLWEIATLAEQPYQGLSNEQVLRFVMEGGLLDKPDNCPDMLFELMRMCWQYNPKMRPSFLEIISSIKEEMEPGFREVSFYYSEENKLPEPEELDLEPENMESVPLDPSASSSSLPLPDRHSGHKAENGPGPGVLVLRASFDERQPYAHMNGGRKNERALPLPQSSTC
Chain of Tyrosine-protein kinase Tec (Homo sapiens) (P42680 whole entry): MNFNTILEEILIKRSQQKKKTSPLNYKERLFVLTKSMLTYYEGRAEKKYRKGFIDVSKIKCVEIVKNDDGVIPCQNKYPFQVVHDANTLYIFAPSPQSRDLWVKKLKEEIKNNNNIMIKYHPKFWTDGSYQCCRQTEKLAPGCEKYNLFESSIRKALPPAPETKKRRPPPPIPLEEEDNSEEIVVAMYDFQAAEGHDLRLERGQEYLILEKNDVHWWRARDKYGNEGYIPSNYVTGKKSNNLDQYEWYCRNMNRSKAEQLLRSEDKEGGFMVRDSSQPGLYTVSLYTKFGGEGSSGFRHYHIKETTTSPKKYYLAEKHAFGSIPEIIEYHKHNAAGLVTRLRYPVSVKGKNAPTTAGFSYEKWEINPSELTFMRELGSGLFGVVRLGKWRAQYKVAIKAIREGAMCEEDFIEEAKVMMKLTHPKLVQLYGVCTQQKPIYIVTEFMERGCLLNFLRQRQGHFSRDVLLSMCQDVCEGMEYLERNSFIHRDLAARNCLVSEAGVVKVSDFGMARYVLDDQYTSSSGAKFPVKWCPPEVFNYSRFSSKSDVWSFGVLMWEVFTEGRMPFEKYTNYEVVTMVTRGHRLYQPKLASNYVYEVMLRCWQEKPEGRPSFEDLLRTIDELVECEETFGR
Chain of Aurora kinase B (Homo sapiens) (Q96GD4 whole entry): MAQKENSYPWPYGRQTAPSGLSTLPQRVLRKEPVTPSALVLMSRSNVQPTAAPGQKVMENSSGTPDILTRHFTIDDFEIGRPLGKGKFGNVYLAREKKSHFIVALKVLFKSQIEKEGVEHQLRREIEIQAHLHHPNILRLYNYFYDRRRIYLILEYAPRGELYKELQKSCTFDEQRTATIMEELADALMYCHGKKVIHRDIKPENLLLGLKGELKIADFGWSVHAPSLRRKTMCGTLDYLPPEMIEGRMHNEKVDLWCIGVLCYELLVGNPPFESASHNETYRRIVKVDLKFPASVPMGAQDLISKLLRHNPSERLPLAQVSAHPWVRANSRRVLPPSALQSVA

SMILES: O=C1c2ccccc2-c2n[nH]c3cccc1c23
- Activity [1]: 23%
- Activity [2]: 15%
- Activity [3]: 28%
- Activity [4]: 11%

SMILES: COc1cc(N2CCC(O)CC2)ccc1Nc1cc(Nc2ccccc2S(=O)(=O)C(C)C)c2cc[nH]c2n1
- Activity [5]: 8%
- Activity [6]: inactive
- Activity [7]: 8.9%
- Activity [8]: 0.15%
- Activity [9]: 1.2%
- Activity [10]: Active
- Activity [11]: 46.5
- Activity [12]: 3.3
- Activity [13]: Active
- Activity [14]: inactive
- inhibition [15]: inactive
- inhibition [16]: Active
- Activity [17]: inactive
- Activity [18]: inactive
- inhibition [19]: Active
- Activity [20]: Active
- Activity [21]: Toxic
- Activity [22]: Active
- Activity [23]: Active
- pKd [24]: 6.12
- pKd [25]: 7.54
- pKd [26]: 6.55
- pKd [27]: 5.59

Source: ChEMBL document CHEMBL5705891, “Small-molecule kinase inhibitors provide insight into Mps1 cell cycle function” (Nat Chem Biol, 2010)
